Measured values from different studies.
Compare with care: the assays were run in different laboratories.
Target: Serine/threonine-protein kinase 26 (STK26, Homo sapiens, UniProt Q9P289)

| Compound | test | setting | quantity | value |
| --- | --- | --- | --- | --- |
| O=C(NC[C@@H]1[C@H]2CN(C(=O)OCc3cc(C(F)(F)F)cc(C(F)(F)F)c3)C[C@@H]12)c1ccc2[nH]nnc2c1 | cell-free assay, competition with immobilised ligand | 1 µM | remaining binding | 76% |
| CCCS(=O)(=O)Nc1ccc(F)c(C(=O)c2c[nH]c3ncc(-c4ccc(Cl)cc4)cc23)c1F | enzyme activity, inhibitor | 1 µM | inhibition | < 10% |
| c1ccc(N2CCN(Cc3nc4ccccc4[nH]3)CC2)nc1 | binding, competition with immobilised ligand | 1 µM | remaining binding | 100% |
| CCN1CCC2(CC1)NC(=O)c1c(c3ccc(Cl)c(Cl)c3n1C)C2C#N (racemic) | thermal stability, DSF | 10 µM | ΔTm | -0.2 °C |
| c1ccc(CNc2nc(N3CCOc4ccccc43)nc3c2CCCC3)cc1 | target engagement in cells, inhibitor, chemoproteomics | 20 mM | inhibition | 38.2% |
| Cn1c2c(Cl)c(Cl)ccc2c2cc[nH]c(=O)c21 | thermal stability, DSF | 10 µM | ΔTm | 1.5 °C |
| COc1ccnn2ncc(-c3ccnc(N(C)C)n3)c12 | cell-free assay | 1 µM | remaining signal | 86% |
| COc1cc(/C=C/C(=O)CC(=O)/C=C/c2ccc(O)c(OC)c2)ccc1O | enzyme activity, inhibitor | 1 µM | activity vs control | 75% |
| COc1cc(-c2cc(-c3ccc(N4CCNCC4)cc3)cnc2N)cc(OC)c1OC | enzyme activity, inhibitor | 0.1 µM | inhibition | 0% |
| Cc1cnn2ncc(-c3ccnc(N(C)C)n3)c2c1 | cell-free assay | 1 µM | remaining signal | 98% |
| CN(C)C(=O)Cn1cc(-c2nc(C3(c4ccc(-c5cnc(N)nc5)cc4)CC3)no2)cn1 | cell-free assay, competition with immobilised ligand | 1 µM | remaining binding | 89% |
| N#CCCc1ccc2c(c1)-c1[nH]c3ccc([N+](=O)[O-])cc3c1CC(=O)N2 | cell-free assay | 0.5 µM | remaining signal | 65.1% |
| c1cnn2ncc(-c3ccnc(N4CCC45COC5)n3)c2c1 | cell-free assay | 1 µM | remaining signal | 64% |
| COc1cc(Nc2cnc(C#N)c(O[C@H](C)CN(C)C)n2)ncc1-c1cnn(C)c1 | enzyme activity, inhibitor, radiometric | 10 µM | remaining activity | 42% |
| N#CC1c2c([nH]c3c(Cl)c(Cl)ccc23)C(=O)NC12CCCCC2 (racemic) | thermal stability, DSF | 10 µM | ΔTm | 0.1 °C |
| CN(C)c1nccc(-c2cnn3ncccc23)n1 | cell-free assay | 1 µM | remaining signal | 100% |
| CS(=O)(=O)N1CCCC(NC(=O)[C@H](CCC2CCCCC2)NC(=O)c2ccc(CNc3ncnc4c3nnn4-c3ccccc3)cc2)C1 (stereo partly drawn) | cell-free assay, competition with immobilised ligand | 0.1 µM | remaining binding | 92% |
| Nc1nc(Nc2ccccc2)sc1C(=O)c1c(F)cccc1F | enzyme activity, inhibitor | 10 µM | remaining activity | 57% |
| CN1CC(Oc2cnc(C#N)cc2-c2ccn3nc(NC(=O)C4CC4)cc3c2)C1 | enzyme activity, inhibitor | 1 µM | inhibition | -9% |
| N[C@@H]1CCN(c2nccc(-c3cnn4ncccc34)n2)C1 | cell-free assay | 1 µM | remaining signal | 100% |

| Compound | test | setting | quantity | value |
| --- | --- | --- | --- | --- |
| Cc1nccc(COC(=O)N2C[C@@H]3[C@@H](CNC(=O)c4ccc5[nH]nnc5c4)[C@@H]3C2)n1 | cell-free assay, competition with immobilised ligand | 1 µM | remaining binding | 77% |
| CN(C)c1nccc(-c2cnc3ncccn23)n1 | cell-free assay | 1 µM | remaining signal | 68% |
| CN(C(=O)c1ccccc1)c1cc(N(C)c2ccc3c(c2)CCc2ccc(C(=O)NCCN4CCOCC4)cc2C3=O)ccc1F | cell-free assay, competition with immobilised ligand | 1 µM | remaining binding | 78% |
| Cc1ccc(C(=O)Nc2ccc(CN3CCN(C)CC3)c(C(F)(F)F)c2)cc1C#Cc1cnc2cccnn12 | enzyme activity, inhibitor | 23.5 nM | remaining activity | 86% |
| Cn1c(=O)n(-c2ccc(C(C)(C)C#N)cc2)c2c3cc(-c4cnc5ccccc5c4)ccc3ncc21 | enzyme activity, inhibitor | 10 µM | remaining activity | 100% |
| FC(F)(F)Oc1cccc(-c2cnc3ccc(-c4ccncc4)nn23)c1 | enzyme activity, inhibitor, radiometric | 1 µM | activity vs control | 96% |
| CC/C(=N\NC(=O)NCc1cccc(O)c1)c1ccc(O)c(C)c1O | enzyme activity, inhibitor | 0.1 µM | inhibition | 1.3% |
| NS(=O)(=O)c1cc(NC(=O)Cc2ccccc2)ccc1Oc1cccc(Cl)c1 | cell-free assay, competition with immobilised ligand | 1 µM | remaining binding | 99% |
| COc1cc(-c2cc(-c3ccc(N4CCNCC4)cc3)cnc2C)cc(OC)c1OC | enzyme activity, inhibitor | 1 µM | inhibition | 12% |
| CN(C)C1CCN(CC#Cc2nn(C3CCCC3)c3nc(NCc4ccccc4)ncc23)C1 (stereo not drawn) | enzyme activity, inhibitor, FRET | 1 µM | inhibition | 20% |
| O=C(NCCCNc1nc(Nc2cccc(NC(=O)N3CCCC3)c2)ncc1I)c1cccs1 | enzyme activity, inhibitor | 1 µM | inhibition | -93% |
| COc1cc2ncnc(Nc3ccc(Oc4ccccc4)cc3C)c2cc1OC | enzyme activity, inhibitor | 1 µM | inhibition | -2% |
| Cn1c2c(Cl)c(Cl)ccc2c2cc(N)[nH]c(=O)c21 | thermal stability, DSF | 10 µM | ΔTm | 1.5 °C |
| O=C1NC(=O)c2cc(Nc3ccc(F)cc3)c(Nc3ccc(F)cc3)cc21 | cell-free assay | 0.5 µM | remaining signal | 99% |
| CC(C)(C)c1nc(-c2cccc(NS(=O)(=O)c3c(F)cccc3F)c2F)c(-c2ccnc(N)n2)s1 | enzyme activity, inhibitor, radiometric | 1 µM | remaining activity | 103% |
| Cc1sc(C(=O)NC2COC2)cc1-n1cc(NC(=O)Nc2c(F)cccc2Cl)cn1 | enzyme activity, inhibitor | 10 µM | remaining activity | 72.4% |
| CCC(=O)N[C@H]1CC[C@@H](C(=O)N(C)c2ccc(-c3nc4ccccc4o3)cc2)C1 | cell-free assay, competition with immobilised ligand | 1 µM | remaining binding | 76% |
| O=C1Nc2ccc(Cl)cc2C1=Cc1cc(Cl)c(O)c(Cl)c1 | cell-free assay | 0.5 µM | remaining signal | 101% |
| CC(C)(O)[C@H]1CC[C@H](Nc2ccc3ncc(-c4cccc(C(F)(F)F)c4)n3n2)CC1 | enzyme activity, inhibitor | 1 µM | remaining activity | 109% |
